The nature of this series: Toxicity liver stage against HepG2, at 10uM. Also noted: test concentration 10 uM, cell line HepG2-A16-CD81EGFP. The class given is cell-based. The settings on record: human, HepG2-A16-CD81EGFP cells; read-out: INHIBITION
In a few lines: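 Uninfected HepG2-A16-CD81EGFP cells, 3 × 10^3 per well, 1536-well, plated on prespotted compound at 10 μM final, parasite-free screening media added to match infected plates; puromycin 10 μM positive, DMSO 0.5% negative; run in parallel with 48 h PbLuc assay at 37 °C, 5% CO2; viability by CellTiter-Glo luminescence, normalized to controls.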
As for `Cc1cc(C(=O)NCc2cccn2C)nn1C`, the cytotoxicity at 10 µM worked out at 1.21%.
The value for `C/C(NC(=O)c1ccccn1)=C1\C(=O)C[C@@H]2[C@H]1C2(C)C` was 7.66%; that for `O=c1[nH]c2c(-c3ccccn3)nsc2c(=O)n1C1CCCCC1` was -11.5%.
`Cc1n[nH]c2c1C(c1ccc3c(c1)OCO3)SCC(=O)N2` (stereo not drawn): the cytotoxicity at 10 µM amounted to 3.46%.
The value for `Cc1nn(S(=O)(=O)c2ccc(Cl)cc2)c(C)c1C` was 15.1%; that for `COCCN(Cc1ccoc1)C(=O)c1c(F)cccc1Cl` was -0.11%; that for `Cc1oc(-c2nc(C#N)c(N(C)C)o2)cc1S(=O)(=O)N1CCCC1` was -8.87%.
The value for `Cc1noc([C@@H]2CC[C@@H]3[C@@H](CCN3S(=O)(=O)C3CC3)O2)n1` was -11.6%.
The value for `CCO[C@@H]1CC[C@H]2[C@H]1OCCN2C(=O)C1CCOCC1` was -19.8%; that for `Cc1ccnc(NC(=O)CCc2cnn(C)c2C)c1` was 0.107%; that for `CCS(=O)(=O)Nc1cnn(Cc2cccc(F)c2)c1` was -1%.
`CCn1c(SCC(=O)O)nnc1C(C)NC(=O)c1ccc(Cl)cc1` (stereo not drawn): the cytotoxicity at 10 µM came out at 3.52%.
The value for `CCOC(=O)C1CCN(c2cc(C(=O)N3CCCCC3)nc(C)n2)CC1` was -4.17%; that for `O=C(O)c1ccnc2c(Br)cccc12` was 8.02%; that for `O=C(O)[C@H]1CN(Cc2ccccc2)C[C@@H]1C(=O)c1ccccc1` was 5.76%.
The value for `CC(C)NC(=O)NCc1nnc2n1C(C(=O)N(C)C)CC2` (stereo not drawn) was 5.45%; that for `O=C(COc1ccccc1Br)N1CCOc2ccncc21` was 5.13%.
The value for `O=c1[nH]c(=O)n(CC(O)c2ccc(F)cc2F)cc1Cl` (stereo not drawn) was 2.64%; that for `Cc1cc(NC(=O)N2CCC[C@@H]2CO)nn1-c1cccc(Cl)c1` was -1.08%.
For the compound `CC(=O)NC1CCCN(C(=O)CCc2cccnc2)C1` (stereo not drawn), the cytotoxicity at 10 µM is 19.8%.
As for `N#Cc1cc(S(N)(=O)=O)ccc1N1CCc2c(Cl)cccc2C1`, the cytotoxicity at 10 µM amounted to 14.7%.
Turning to `O=C(CNC(=O)C1CC1)Nc1c(F)cccc1Oc1ccccc1`, the cytotoxicity at 10 µM amounted to 0.99%.
The value for `CN(C)C(CNC(=O)c1ccnc(-n2cncn2)c1)c1ccccc1` (stereo not drawn) was -130%; that for `CC(=O)N1CCC(NC(=O)CN2CCCc3c(F)ccc(C)c32)CC1` was -7.68%; that for `Cc1ccccc1OCCCC(=O)NCc1ccnc(O)c1` was 5.65%.
In the case of `OCCN(Cc1cccnc1)c1cnc2ccccc2n1`, the cytotoxicity at 10 µM stood at 1.06%.
The value for `CCCn1nnnc1CSc1nccn1Cc1ccccn1` was 6.24%.
`CN(CCCNC(=O)Nc1ccc(C#N)cc1)CC(F)(F)F`: the cytotoxicity at 10 µM was -3%.
The value for `Cc1cc(I)cnc1NC(=O)C(C)(C)C` was 4.44%.
The value for `CCOCCOC(C)C(=O)Nc1ccc2ccn(CCN(C)C)c2c1` (stereo not drawn) was 10.1%; that for `CC(C)(C)Oc1ccc(C(=O)N2CCOCC2c2ncon2)cc1` (stereo not drawn) was -0.968%.
The value for `NC(=O)CN(CC1CCOC1)C1CC1` (stereo not drawn) was -14%.
In the case of `Cn1ccc2c(C(=O)NCCCS(C)(=O)=O)cccc21`, the cytotoxicity at 10 µM is -0.915%.
With `O=C(c1ccco1)N(CC(F)(F)F)C1CCCOC1` (stereo not drawn), the cytotoxicity at 10 µM is -19.5%.
The value for `CCOC(C)c1nc(CN2CCN(Cc3cccnc3)CC2)cs1` (stereo not drawn) was 3.59%; that for `O=C(CN1CCCCC1Cn1cccn1)NC1CCOCC1` (stereo not drawn) was 4.08%; that for `Cc1noc(C)c1CNC(=O)N1CCC(NS(C)(=O)=O)CC1` was -9.41%.
With `COc1ccc(F)cc1C[S+]([O-])CC(=O)NCc1ccccc1C` (stereo not drawn), the cytotoxicity at 10 µM was -0.907%.
On to `CN1CCC(NC(=O)CC2CN(Cc3ccccc3)CCO2)CC1` (stereo not drawn), for which the cytotoxicity at 10 µM was -22.2%.
The value for `Cc1cccc(-c2nc(CN3CCn4c(nnc4C4CC4)C3)no2)c1` was 3.33%; that for `N#Cc1nccnc1NC1CCN(c2c(F)cccc2F)C1` (stereo not drawn) was 5.2%.
The value for `CCc1noc(CC)c1CNC(=O)Nc1cccc(C(=O)N(C)C)c1` was 16.4%.
Consider `COc1cc(F)c(C(C)NC(=O)c2cccnc2C)cc1OC` (stereo not drawn), for which the cytotoxicity at 10 µM is 38%.
The value for `O=C(c1ccc(N2CCCC2)nn1)N1CCCc2cc(F)c(F)cc21` was -16.3%; that for `CSCCN(C)Cc1ccc(F)cc1C#N` was 4.81%.
The value for `COc1ccnc(N2CCN(Cc3nc(-c4ccoc4)no3)CC2)c1` was -10.9%; that for `CC(C)COCC(NC(=O)Cc1ccn[nH]1)c1ccco1` (stereo not drawn) was -1.53%; that for `CN(CCC#N)C(=O)Cc1csc(-c2ncccn2)n1` was -0.343%.
On to `Cc1nc(C2CCCN2C(=O)CCCOc2ccccc2C)no1` (stereo not drawn), for which the cytotoxicity at 10 µM was -2.21%.
For `CC(C)c1nc(CN(C)C2CCN(CC(F)(F)F)C2)no1` (stereo not drawn), the cytotoxicity at 10 µM is -15.8%.
The value for `COc1cccc(N2CCN(C(=O)C(C)Oc3ccccc3)CC2=O)c1` (stereo not drawn) was -4.73%; that for `CC(C)CC(C)NCc1cccnc1N1CCN(c2ccccn2)CC1` (stereo not drawn) was 0.997%; that for `CCc1nnc(CN(CC)C(=O)C2CC(=O)N(C3CC3)C2)o1` (stereo not drawn) was -0.143%.
Consider `Cc1cc(C(=O)N2CCCC(c3ccc(C(=O)O)cc3)C2)c(C)o1` (stereo not drawn), for which the cytotoxicity at 10 µM was 11.8%.
As to `CCCn1nccc1S(=O)(=O)N1CCC2(CCCN(C(C)C)C2=O)C1` (stereo not drawn), the cytotoxicity at 10 µM amounted to 5.96%.
The value for `O=C(O)[C@@H]1CN(C2CCCCC2)C[C@H]1C1CC1` was -140%; that for `CN1CCCN(C(=O)c2cnc(Cc3c(Cl)cccc3Cl)nc2O)CC1` was -0.862%; that for `O=C1O[C@@H]2CN(Cc3ccsc3)C[C@@H]2N1Cc1ccccn1` was 9.77%.
The value for `COCCS(=O)(=O)c1ncc(CN(C)C)n1Cc1ccccc1` was 3.19%; that for `Cc1csc(CN2CC[C@@](O)(C3CCOCC3)[C@H](C)C2)n1` was 4.48%.
The value for `O=C(c1cnn[nH]1)N(Cc1ccncc1)CC1CCCO1` (stereo not drawn) was 2.86%; that for `CCC(C)N(Cc1sccc1C)C(=O)c1cnc[nH]1` (stereo not drawn) was 5.55%; that for `Cc1ccc(F)cc1CC(=O)N1CC[C@@]2(O)CCNC[C@H]2C1` was 2.38%.
For `O=C(O)CSc1nnc(-c2ccn[nH]2)n1-c1cccc(C(F)(F)F)c1`, the cytotoxicity at 10 µM was 0.34%.
Turning to `c1ccc(COCCN2CCc3[nH]cnc3C2c2ccoc2)cc1` (stereo not drawn), the cytotoxicity at 10 µM is 6.62%.
The value for `CCn1cc(C2=CCN(CCCOc3ccccc3)CC2)cn1` was -9.98%; that for `CCC(CO)N(Cc1ccco1)C(=O)c1cccnc1NC` (stereo not drawn) was 1.64%; that for `CN(CC1CCOCC1)C(C(=O)O)c1cccc(F)c1F` (stereo not drawn) was 6.89%.
For the compound `CC(C)n1ccnc1CN1CCOC(CCc2ccccc2)C1` (stereo not drawn), the cytotoxicity at 10 µM was -132%.
As for `O=C(Cc1n[nH]c(-c2cncc(Br)c2)n1)NCc1cccnc1`, the cytotoxicity at 10 µM was 2.74%.
With `CCNc1cc(N2CCN(C(=O)c3ccc(OC)cc3)CC2)nc(C)n1`, the cytotoxicity at 10 µM was -3.45%.
The value for `C=C(C)COc1cccc(C(=O)NCCCc2nnn[nH]2)c1` was -0.531%; that for `Cc1nc2ncnn2c2ccn(-c3cccnc3O)c(=O)c12` was 15.9%; that for `Cn1cccc1C(=O)N1CCC2(CCCN(CC3CC3)C2=O)C1` (stereo not drawn) was -0.445%.
The value for `CCCc1nc(CNC(=O)Cc2csc(C)n2)cs1` was -10.6%; that for `COc1ccccc1OC1CN(C(=O)Cc2c(C)nc(C)[nH]c2=O)C1` was -2.9%.
Turning to `Cc1noc(C)c1CCC(=O)N1CCN(CCn2cncn2)CC1`, the cytotoxicity at 10 µM amounted to 5.03%.
The value for `Cc1ncsc1CCC(=O)NCc1cc2n(n1)CCN(C(=O)N(C)C)C2` was 15.3%; that for `O=C(NCCNc1ncccn1)C1CCN(C(=O)NC2CC2)CC1` was -14.5%; that for `Cc1cnn(C2CCCN(C(=O)CCCn3ccnc3C)C2)c1` (stereo not drawn) was -18.3%.
The value for `CCc1ccc(C(=O)N2CCC(c3nncn3CC)CC2)s1` was -15.4%; that for `Cc1nn(C)c(N2CCOCC2)c1CNC1CCC(O)CC1` (stereo not drawn) was -13.2%; that for `Cc1cc(CN2CCN(CC(O)c3ccc(Cl)cc3)CC2)no1` (stereo not drawn) was -7.06%.
The value for `N#Cc1ccc(OCC(O)CN2CCc3cncnc3C2)cc1` (stereo not drawn) was -8.61%; that for `N#CCc1cccc(C(=O)N2CCN(CC(O)c3ccccc3)CC2)c1` (stereo not drawn) was -10.7%; that for `Cc1nn(C)cc1C(=O)N1CCCC(n2cncn2)C1` (stereo not drawn) was -3.27%.
On to `Cc1cc(C)n(CC2CN(CCOc3ccccc3F)CCO2)n1` (stereo not drawn), for which the cytotoxicity at 10 µM was -6.73%.
The value for `c1csc(-c2noc(CN3CCCCC3Cn3cccn3)n2)c1` (stereo not drawn) was -15.4%; that for `CC(NC(=O)Nc1ccc(N2CCCC2)nc1)c1nncn1C` (stereo not drawn) was -12.6%.
Turning to `Cc1n[nH]c(C)c1NC(=O)CN1CCCC1c1c(C)nn(C)c1C` (stereo not drawn), the cytotoxicity at 10 µM is -19.2%.
The value for `CC(C)c1csc(C2CCCN(C(=O)Cn3ccccc3=O)C2)n1` (stereo not drawn) was -14.4%; that for `CS(=O)(=O)NCCCN1CCCC1c1ccccc1` (stereo not drawn) was -13.4%; that for `Cc1cnn(CC2CCCN2C(=O)c2cc3ccccc3[nH]c2=O)c1` (stereo not drawn) was 2.38%.
Turning to `CCn1ncc2c1C(COCC1CC1)N(C(=O)c1ccncn1)CC2` (stereo not drawn), the cytotoxicity at 10 µM was -147%.
The value for `CCn1cc2c(n1)CN(Cc1ccoc1)CC2COCC1CC1` (stereo not drawn) was -23.3%.
On to `CC(C)NC(=O)c1ccc2c(c1)C1(CCN(C)CC1)C(=O)N2`, for which the cytotoxicity at 10 µM was -0.201%.
The value for `CSc1ccccc1C(=O)N1C[C@@H]2CC[C@H]1CN(C(=O)C1CCC1)C2` was -6.75%; that for `OC12CCC(CC1)N(Cc1ccc(F)cc1)C2CN1CCOCC1` (stereo not drawn) was 5.29%.

Source of the values: ChEMBL document CHEMBL4513216, “Probing the Open Global Health Chemical Diversity Library for Multistage-Active Starting Points for Next-Generation Antimalarials” (ACS Infect Dis, 2020).
